Reference: publication PMC4486249 (Journal of medicinal chemistry, 2010)
Entries after “also recorded” stand apart in the source; their conditions may differ. Where a SMILES comes first, the peptide text is derived from it.

Key:
[1] = tested on: HIV-1HXB2 in MT-4 Luc cells; assay: MT-4 Luc assay, protection from HIV-1-induced cell death; format: cell-based; conditions: for IC50 of inhibition of HIV-1 replication in cells: MT-4 Luc cell system, in words; for inhibitory effect against HIV-1 replication: MT-4 Luc cells infected with HIV-1, luciferase signal, various concentrations (Figure 4)
RT-associated RNase H = RT-associated RNase H (Human immunodeficiency virus type 1 group M subtype B, UniProt P04585); assay: RT-associated RNase H activity assay; format: biochemical, HIV-1
[2] = tested on: X4-tropic HIV-1HXB2 on MT-4 cells; assay: HIV-1 replication kinetics in MT-4 cells; format: cell-based; conditions: 0.5 μM peptide, replication kinetics (Figure 5B)
In short: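 MT-4 cells (1×10^5) were exposed to HIV-1HXB2-containing culture supernatant (ca. 0.2-50 ng p24) for 30 min at room temperature, then washed and cultured with or without 0.5 μM test peptide. Supernatants were collected at several time points, with cells passaged if necessary. Replication was read out as p24 antigen levels measured by ELISA.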

MT-4 Luc cells = conditions: MT-4 Luc system (Figure 4)

| SMILES | antiviral effect ([1]; MT-4 Luc cells, at a concentration of 20 μM) | IC50 (RT-associated RNase H) [µM] | IC50 of inhibition of HIV-1 replication in cells [1] | inhibitory effect against HIV-1 replication [1] | anti-HIV-1 activity ([1]; MT-4 Luc cells, below concentrations of 20 μM) | replication of HIV-1HXB2 [2] | cytotoxicity, comparison (MT-4 Luc cells) |
| --- | --- | --- | --- | --- | --- | --- | --- |
| CC(=O)N[C@@H](CC(C)C)C(=O)N[C@@H](CCC(N)=O)C(=O)N[C@@H](CCC(N)=O)C(=O)N[C@@H](CC(C)C)C(=O)N[C@@H](CC(C)C)C(=O)N[C@@H](Cc1ccccc1)C(=O)N[C@@H](CCCNC(=N)N)C(=O)N[C@@H](CCCNC(=N)N)C(=O)N[C@@H](CCCNC(=N)N)C(=O)N[C@@H](CCCNC(=N)N)C(=O)N[C@@H](CCCNC(=N)N)C(=O)N[C@@H](CCCNC(=N)N)C(=O)N[C@@H](CCCNC(=N)N)C(=O)N[C@@H](CCCNC(=N)N)C(N)=O [Vpr-1 R8] (Ac-LQQLLFRRRRRRRR-NH2) | weak antiviral effect |  |  |  |  |  |  |
| CC[C@H](C)[C@H](NC(=O)[C@H](C)NC(=O)[C@H](CCC(=O)O)NC(C)=O)C(=O)N[C@H](C(=O)N[C@@H](CCCNC(=N)N)C(=O)N[C@H](C(=O)N[C@@H](CC(C)C)C(=O)N[C@@H](CCC(N)=O)C(=O)N[C@@H](CCC(N)=O)C(=O)N[C@@H](CC(C)C)C(=O)N[C@@H](CC(C)C)C(=O)N[C@@H](Cc1ccccc1)C(=O)N[C@H](C(=O)N[C@@H](Cc1c[nH]cn1)C(=O)N[C@@H](Cc1ccccc1)C(=O)N[C@@H](CCCNC(=N)N)C(=O)N[C@H](C(=O)NCC(=O)N[C@@H](CCCNC(=N)N)C(=O)N[C@@H](CCCNC(=N)N)C(=O)N[C@@H](CCCNC(=N)N)C(=O)N[C@@H](CCCNC(=N)N)C(=O)N[C@@H](CCCNC(=N)N)C(=O)N[C@@H](CCCNC(=N)N)C(=O)N[C@@H](CCCNC(=N)N)C(=O)N[C@@H](CCCNC(=N)N)C(N)=O)[C@@H](C)CC)[C@@H](C)CC)[C@@H](C)CC)[C@@H](C)CC [Vpr-4 R8] |  | > 0.5 | submicromolar | significant inhibitory effects |  |  |  |
| CC[C@H](C)[C@H](NC(C)=O)C(=O)N[C@@H](Cc1c[nH]cn1)C(=O)N[C@@H](Cc1ccccc1)C(=O)N[C@@H](CCCNC(=N)N)C(=O)N[C@H](C(=O)NCC(=O)N[C@@H](CCCNC(=N)N)C(=O)N[C@@H](CCCNC(=N)N)C(=O)N[C@@H](CCCNC(=N)N)C(=O)N[C@@H](CCCNC(=N)N)C(=O)N[C@@H](CCCNC(=N)N)C(=O)N[C@@H](CCCNC(=N)N)C(=O)N[C@@H](CCCNC(=N)N)C(=O)N[C@@H](CCCNC(=N)N)C(N)=O)[C@@H](C)CC [Vpr-2 R8] (Ac-IHFRIGRRRRRRRR-NH2) |  |  |  |  | no significant anti-HIV-1 activity |  |  |
| CC[C@H](C)[C@H](NC(=O)[C@H](CCCNC(=N)N)NC(=O)[C@H](Cc1ccccc1)NC(=O)[C@H](Cc1cnc[nH]1)NC(=O)[C@@H](NC(=O)[C@H](Cc1ccccc1)NC(=O)[C@H](CC(C)C)NC(=O)[C@H](CC(C)C)NC(=O)[C@H](CCC(N)=O)NC(=O)[C@H](CCC(N)=O)NC(=O)[C@H](CC(C)C)NC(C)=O)[C@@H](C)CC)C(=O)NCC(=O)N[C@@H](CCCNC(=N)N)C(=O)N[C@@H](CCCNC(=N)N)C(=O)N[C@@H](CCCNC(=N)N)C(=O)N[C@@H](CCCNC(=N)N)C(=O)N[C@@H](CCCNC(=N)N)C(=O)N[C@@H](CCCNC(=N)N)C(=O)N[C@@H](CCCNC(=N)N)C(=O)N[C@@H](CCCNC(=N)N)C(N)=O [Vpr-3 R8] |  | > 0.5 | submicromolar | significant inhibitory effects |  | quite low; also recorded: extensively suppressed | less cytotoxic than Vpr-4 R8 |
